In PubChem BioAssay:
Inconclusive results are not listed.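 Rule for the calls, unless noted: active = inhibition over a set limit, the all-compound mean plus 3 SD, in both replicate runs; inconclusive = over that limit in just one replicate run; inactive = at or under that limit in both runs.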

Columns and labels:
[1] = OD615 S. cerevisiae growth inhibition, permissive medium, pilot counter-assay, permissive growth control for S. cerevisiae lifespan shortening project (AID 705;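 active = growth inhibition above 25% in both replicates, a cutoff set 3 SD above the mean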); conditions: OD615, 24 h, at 10 µM, active compounds read high
In short: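 System: Engineered DeaD yeast | Buffer or medium: SC raffinose/galactose permissive medium | Doses: 10 µM single dose, 0.25% DMSO | Times: 24 h exposure, 30 °C | Measured by: OD615 turbidity read | Read-out: Yeast growth inhibition indicated by reduced 24 h OD615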

[2] = Restrictive medium S. cerevisiae growth inhibition, OD615, pilot screen of yeast lifespan reduction project, restrictive growth control (AID 706;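 active = growth inhibition above a set limit, 3 SD over mean compound inhibition, in both replicates, cut at about 43% in these data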;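 note: modified DeaD lifespan yeast strain shifted to restrictive glucose medium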); conditions: OD615, 48 h, at 10 µM, active compounds read high
In short: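 Assay system: engineered S. cerevisiae DeaD strain; Buffer or medium: CSMM-D glucose medium; Dosing: 10 µM compound, 0.25% DMSO; Times: cell pre-growth 4 h, compound exposure 48 h, 30 °C; Detection: absorbance (optical density) measured at 615 nm.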

[3] = viability gain of MRP-1-high H69AR cells under doxorubicin, pilot screen, MRP-1 activator project, CellTiter-Glo, duplicate (AID 807;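 active = viability increase at or above a cutoff of the median across tested compounds plus 3 SD, cut at about 8.5% in these data, passing the limit was not always enough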;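 note: compound pretreatment 18-22 h then 72 h combined with doxorubicin; 0% = doxorubicin alone and 100% = vehicle without doxorubicin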); conditions: H69AR viability with doxorubicin, CellTiter-Glo luminescence; at 10 µM; active compounds read high
[4] = growth suppression of beta-catenin knockout HCT116, pilot screen, human colon tumor cells (AID 823;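 active = cell viability at or below a set limit in both duplicate runs, the limit being the all-compound median minus 4 SD, cut at about 23% in these data, passing the limit was not always enough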;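 note: 0% = wells killed by 20 µM Hyamine and 100% = untreated DMSO cell wells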); conditions: CellTiter-Glo, 60 h, at 10 µM, active compounds read low
[5] = growth suppression of PTEN-deleted HCT116, pilot screen, cell-based, HCT116 clonal line, CellTiter-Glo (AID 824;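 active = viability at or below 27.92% in each of two runs, the all-compound median minus 4 SD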;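 note: 0% = 20 µM Hyamine control and 100% = vehicle cell control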); conditions: 60 h, at 10 µM, active compounds read low
[6] = inhibitors of the yeast RAM network, pilot screen, dse1pr::URA3 reporter, 5-FOA selection (AID 869);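 note: 0% = DMSO wells with no growth and 100% = 10 µM 1-NA-PP1 with full growth; RAM network block rescues cells from 5-FOA so hits raise OD615 growth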; conditions: S. cerevisiae dse1pr::URA3 5-FOA growth, OD615, 2 d; at 10 µM; active compounds read high; strain carries analog-sensitive mutant Cbk1 kinase
[7] = RAM signaling pathway blockade in yeast – S. cerevisiae, Pdr1DBD-CYC8 efflux-inhibited sensitized strain, primary screen (AID 1298;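 active = RAM network inhibition above 8.4% in each of two replicates, 3 SD over the compound average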;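 note: 0% = DMSO untreated cells without growth and 100% = 10 µM 1-NA-PP1 full growth; higher means more yeast growth rescued from 5-FOA killing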); conditions: S. cerevisiae cbk1-as DSE1-URA3 strain, 5-FOA growth OD615, 2 d; at 50 µM; active compounds read high

O=C(C1CCC(Cn2c(=O)[nH]c3ccccc3c2=O)CC1)N1CCN(c2ccccc2)CC1 (stereo not drawn)
inactive: growth inhibition [1] -14.3% | growth inhibition [2] -1.08% | viability increase [3] 2.93% | viability [4] 82.6% | viability [5] 67.6% | inhibition [6] 1.81% | RAM network inhibition [7] 6.69%

COc1ccc(OC)c2c(C)cc(NCCN3CCOCC3)nc12
inactive: growth inhibition [1] -14.7% | growth inhibition [2] -2.92% | viability increase [3] -4.52% | viability [4] 81.5% | viability [5] 84.9% | inhibition [6] 1.78% | RAM network inhibition [7] 2.55%

CCOC(=O)Cc1csc(NC(=O)c2c(-c3ccccc3)noc2C)n1
inactive: growth inhibition [1] -10.4% | growth inhibition [2] -8.59% | viability increase [3] 4.11% | viability [4] 99.4% | viability [5] 101% | inhibition [6] -0.185% | RAM network inhibition [7] 1.54%

COc1ccc(C(=O)NCC(c2cccnc2)N2CCN(c3ccc(F)cc3)CC2)cc1OC (stereo not drawn)
inactive: growth inhibition [1] -12.2% | growth inhibition [2] -0.995% | viability increase [3] -3.89% | viability [4] 88.9% | viability [5] 80.8% | inhibition [6] 1.82% | RAM network inhibition [7] 4.32%

O=C(Nc1nnc(-c2ccc3c(c2)CCCC3)o1)C1COc2ccccc2O1 (stereo not drawn)
inactive: growth inhibition [1] 5.39% | growth inhibition [2] 23% | viability increase [3] -2.7% | viability [4] 44.3% | viability [5] 51.1% | inhibition [6] 0.315% | RAM network inhibition [7] -1.78%

CCOc1ccc(C2CC(c3cccc(OC)c3)n3nc(N)nc3N2)cc1 (stereo not drawn)
inactive: growth inhibition [1] 0.02% | growth inhibition [2] 5.62% | viability increase [3] 0.88% | viability [4] 109% | viability [5] 92.3% | inhibition [6] 0.875% | RAM network inhibition [7] 4.58%

O=C(NC1CCN(Cc2ccccc2)CC1)C1CCCN(c2nnc(-n3cccc3)s2)C1 (stereo not drawn)
inactive: growth inhibition [1] -4.03% | growth inhibition [2] 11.1% | viability increase [3] -4.97% | viability [4] 93.1% | viability [5] 84.5% | inhibition [6] 0.085% | RAM network inhibition [7] 0.11%

O=c1nc(-c2ccccc2)cn[nH]1
inactive: growth inhibition [1] -4.61% | growth inhibition [2] -4.27% | viability increase [3] -0.11% | viability [4] 101% | viability [5] 105% | inhibition [6] 1.29% | RAM network inhibition [7] 2.6%

CCOc1ccccc1NC(=O)CSc1nc2c(c(=O)n1C)SC(C)C2 (stereo not drawn)
inactive: growth inhibition [1] -8.29% | growth inhibition [2] -4.14% | viability increase [3] -2.89% | viability [4] 92.3% | viability [5] 89.1% | inhibition [6] 2% | RAM network inhibition [7] 4.44%

Cn1c(=O)oc2cc(S(=O)(=O)N3CCCC(C(=O)NCCN4CCOCC4)C3)ccc21 (stereo not drawn)
inactive: growth inhibition [1] -1% | growth inhibition [2] 10.4% | viability increase [3] -0.15% | viability [4] 103% | viability [5] 108% | inhibition [6] 0.68% | RAM network inhibition [7] 4.15%

CCc1cc2c(=O)c(Oc3ccccc3F)c(C)oc2c(CN(C)C)c1O
inactive: growth inhibition [1] -5.07% | growth inhibition [2] 9.37% | viability increase [3] -7.21% | viability [4] 95.2% | viability [5] 89.1% | inhibition [6] 3.73% | RAM network inhibition [7] 6.03%

CC1CCCCN1C(=O)CSCC(=O)Nc1nc(-c2cccs2)cs1 (stereo not drawn)
inactive: growth inhibition [1] 2.07% | growth inhibition [2] -3.92% | viability increase [3] -4.62% | viability [4] 99.2% | viability [5] 94.6% | inhibition [6] 0.505% | RAM network inhibition [7] 1.69%

O=C(CC1Sc2ncnn2C1=O)Nc1ccc(Br)cc1 (stereo not drawn)
inactive: growth inhibition [1] -5.64% | growth inhibition [2] -9.71% | viability increase [3] -1.23% | viability [4] 106% | viability [5] 100% | inhibition [6] 1.93% | RAM network inhibition [7] 5.71%

Cn1c(C(=O)NC2CCCC2)cc2c(=O)n(C)c3ccccc3c21
inactive: growth inhibition [1] -12.6% | growth inhibition [2] 3.59% | viability increase [3] -2.84% | viability [4] 84.3% | viability [5] 87.4% | inhibition [6] 1.21% | RAM network inhibition [7] 7.72%

C(#Cc1ccc(C#CCN2CCOCC2)cc1)CN1CCOCC1
inactive: growth inhibition [1] -17.1% | growth inhibition [2] -9.67% | viability increase [3] -0.83% | viability [4] 85.8% | viability [5] 87.2% | inhibition [6] 1.15% | RAM network inhibition [7] 3.18%

C=CCc1c(C)nc(SC)nc1Nc1ccc(C(C)=O)cc1
inactive: growth inhibition [1] -6.88% | growth inhibition [2] -6.6% | viability increase [3] -3.83% | viability [4] 83.8% | viability [5] 87.1% | inhibition [6] 1.53% | RAM network inhibition [7] 6.87%

Cc1ccc(-n2c(SCC(=O)Nc3cc(C)on3)nc3c(c2=O)SC(C)C3)cc1 (stereo not drawn)
inactive: growth inhibition [1] -1.77% | growth inhibition [2] -14.4% | viability increase [3] -2.56% | viability [4] 87.5% | viability [5] 88.4% | inhibition [6] 0.5% | RAM network inhibition [7] 2.13%

CC(=O)N(CCCN(C)C)CCC(C)CCC=C(C)C (stereo not drawn)
inactive: growth inhibition [1] -7.18% | growth inhibition [2] -5.88% | viability increase [3] -2.93% | viability [4] 94.1% | viability [5] 92.7% | inhibition [6] 0.41% | RAM network inhibition [7] 3.84%

N#Cc1ccc(Oc2cccc(C(=O)O)c2)cc1C#N
inactive: growth inhibition [1] -13.1% | growth inhibition [2] -3.21% | viability increase [3] -0.11% | viability [4] 94.8% | viability [5] 92.7% | inhibition [6] 1.34% | RAM network inhibition [7] 2.14%

Cc1ccc(C(c2sc3nc(C)nn3c2O)N2CCN(CCO)CC2)cc1 (stereo not drawn)
inactive: growth inhibition [1] -1.01% | growth inhibition [2] 7% | viability increase [3] -0.92% | viability [4] 97.8% | viability [5] 97.5% | inhibition [6] 1.54% | RAM network inhibition [7] 4.52%

NC(=O)C1CCN(C(=O)CN(c2cccc(C(F)(F)F)c2)S(=O)(=O)c2ccccc2)CC1
inactive: growth inhibition [1] -10.2% | growth inhibition [2] -14.5% | viability increase [3] -1.48% | viability [4] 99.7% | viability [5] 94.7% | inhibition [6] 2.27% | RAM network inhibition [7] 4.31%

COc1ccccc1N1CCN(C(=O)c2ccc(Br)s2)CC1
inactive: growth inhibition [1] -10.4% | growth inhibition [2] -6.29% | viability increase [3] -1.58% | viability [4] 87% | viability [5] 91.1% | inhibition [6] 1.69% | RAM network inhibition [7] 6.83%

Cn1c(C(=O)NCCc2c[nH]c3ccccc23)cc2sccc21
inactive: growth inhibition [1] -2.17% | growth inhibition [2] 12.7% | viability increase [3] -4.58% | viability [4] 95% | viability [5] 88% | inhibition [6] 1.56% | RAM network inhibition [7] 2%

Cc1cc(N2CCOCC2)cc(C)[n+]1[O-]
inactive: growth inhibition [1] -2.4% | growth inhibition [2] -2.99% | viability increase [3] -1.54% | viability [4] 89.5% | viability [5] 93.2% | inhibition [6] -0.115% | RAM network inhibition [7] 1.76%
